# TRPC4 PAM – allosterically enhances the mouse TRPC4 cation channel; Q9QUQ5; HEK293 TRPC4beta/mu-opioid, DAMGO EC20, Fluo-4 Ca2+ flux; hits give high values; B-score at 10 µM; 310,000 compounds, 0.42% hits;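 active = B-score of calcium response area above 5 SD of library B-scores, with initial fluorescence ratio within 5 SD of library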;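 also: B-score of integrated fluorescence ratio over time as area under calcium response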
# Target sequence (Q9QUQ5 whole entry, looked up): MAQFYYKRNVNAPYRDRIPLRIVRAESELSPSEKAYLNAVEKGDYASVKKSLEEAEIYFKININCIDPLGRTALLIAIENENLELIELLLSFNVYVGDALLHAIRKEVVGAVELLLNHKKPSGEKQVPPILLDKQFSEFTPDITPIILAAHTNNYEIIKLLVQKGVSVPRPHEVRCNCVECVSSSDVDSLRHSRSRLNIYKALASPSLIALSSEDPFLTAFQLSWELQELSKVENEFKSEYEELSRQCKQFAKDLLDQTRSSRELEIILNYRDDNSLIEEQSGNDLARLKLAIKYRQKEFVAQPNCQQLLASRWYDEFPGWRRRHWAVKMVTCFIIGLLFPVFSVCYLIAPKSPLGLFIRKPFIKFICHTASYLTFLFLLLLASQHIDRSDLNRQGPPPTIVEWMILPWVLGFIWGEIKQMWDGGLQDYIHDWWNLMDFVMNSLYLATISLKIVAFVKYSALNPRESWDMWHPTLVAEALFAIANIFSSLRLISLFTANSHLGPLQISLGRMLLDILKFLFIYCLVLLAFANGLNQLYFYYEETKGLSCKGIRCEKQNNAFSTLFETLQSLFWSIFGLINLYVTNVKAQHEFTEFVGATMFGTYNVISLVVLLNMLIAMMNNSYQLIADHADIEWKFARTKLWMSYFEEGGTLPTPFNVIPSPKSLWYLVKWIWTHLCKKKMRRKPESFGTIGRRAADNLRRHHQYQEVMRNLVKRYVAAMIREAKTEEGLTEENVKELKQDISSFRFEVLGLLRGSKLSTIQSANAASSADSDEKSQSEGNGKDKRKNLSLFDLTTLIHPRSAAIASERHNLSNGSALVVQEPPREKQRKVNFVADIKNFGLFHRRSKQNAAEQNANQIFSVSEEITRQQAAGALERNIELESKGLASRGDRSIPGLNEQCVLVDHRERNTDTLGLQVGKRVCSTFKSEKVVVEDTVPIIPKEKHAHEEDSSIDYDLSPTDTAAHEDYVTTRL
# TRPC4 block – blocks the mouse TRPC4 cation channel; 300,000 compounds, 0.39% hits; HEK293 TRPC4beta/mu-opioid, DAMGO-evoked Fluo4 calcium flux; hits give low values; Q9QUQ5; B-score at 10 µM;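 active = B-score over 3 SD under the library average, no early fluorescence shift, positive overall ratio signal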
#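 Assay system: HEK293 cells with stable TRPC4beta plus mu-opioid receptor expression; Probe or stimulus: DAMGO in two steps, submaximal then maximal; Dosing: single-point compound dosing; Measured by: Fluo4 calcium-dye fluorescence, kinetic read; Read-out basis: B score from integrated Fluo4 fluorescence ratio.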
# Kir21 block – blocks the mouse Kir2.1 inward-rectifier potassium channel | HEK293-Kir2.1, FluxOR thallium flux fluorescence; hits give low values | 310,000 compounds, 0.85% hits | P35561 | B-score at 10 µM;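 active = fluorescence ratio B-score at or below minus 3 SD of library scores, with starting-brightness B-score within 2 SD, cut at about -4.2 in these data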;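 also: channel flux triggered by added potassium and thallium sulfate stimulus; B-score of peak minus minimum fluorescence over baseline after thallium stimulus; more negative B-score means stronger Kir2.1 block with less thallium influx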
# TRPC6 inh – inhibitors of mouse TRPC6 channel; Q61143; HEK293-TRPC6, membrane potential dye, ACh-evoked depolarization; hits give low values; B-score at 10 µM; 310,000 compounds, 1.1% hits; AID 2553;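 active = B-score under library mean minus 3 SD, initial fluorescence not abnormally high, positive integrated signal ratio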;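 also: B-score derived from integrated fluorescence ratio over the kinetic read; more negative B-score means stronger inhibition of depolarization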
# TRPC6 activator – mouse TRPC6 channel activation; 310,000 compounds, 0.13% hits; Q61143; B-score at 10 µM; HEK293-TRPC6 membrane potential dye fluorescence; hits give high values; AID 2550;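 active = B-score of the integrated fluorescence ratio above library mean plus 3 SD, and starting fluorescence ratio within library mean plus 5 SD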;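 also: higher score means more depolarization so channel activation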
# TRPC4 agonist – activators of mouse TRPC4 channel. B-score at 10 µM. HEK293 TRPC4beta/mu-opioid, Fluo4 calcium fluorescence; hits give high values. AID 2237. Q9QUQ5. 310,000 compounds, 0.49% hits;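 active = B-score above 5 SD of library B-scores, and initial fluorescence ratio not above library mean plus 5 SD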;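 also: positive B-score marks a calcium rise read as TRPC4 activation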
#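 Technique: kinetic Fluo4 calcium fluorescence; Test system: TRPC4beta and mu-opioid receptor HEK293 stable cells; Measure: B-scored integrated calcium fluorescence ratio; Benchmarks: low control buffer alone, high control maximal DAMGO; Schedule: 45 min room-temperature Fluo4 loading, 110 s read.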
# TRPC4 sel inh 2 – second check of whether TRPC6 inhibitors also affect mouse TRPC4 | HEK293 TRPC4/MOR, membrane potential dye fluorescence; channel activated by saturating DAMGO dose | shares compounds with TRPC6 inh | 920 compounds, 42% hits | inhibition, % at 10 µM;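 active = compounds whose fluorescence signal differed from control wells by over 3 SD, either direction, in both duplicate plates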
# TRPC4 spec – selectivity of TRPC6 inhibitors: effect on mouse TRPC4; AID 2777; shares compounds with TRPC6 inh; 920 compounds, 61% hits; HEK293 TRPC4/mu-opioid, membrane potential fluorescence; activity change, negative = inhibition, % at 10 µM;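 active = rise or fall in signal beyond 3 SD of buffer-only wells in both replicate plates, either sign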;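 also: integrated kinetic ratio of fluorescence range over baseline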
# HEK293 MPD ctr 2-1 – parental HEK293 nonspecific activity of TRPC6 inhibitors, second screen; shares compounds with TRPC6 inh; parental HEK293 membrane potential dye fluorescence; maximal acetylcholine challenge after compound addition; signal change vs control, % at 10 µM; 920 compounds, 31% hits; AID 2779;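 active = membrane potential signal moving either way by over 3 SD of the maximum-effect control, in both duplicate plates, meaning non-specific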
# HEK293 MPD ctr-1 – parental HEK293 nonspecific activity of TRPC6 inhibitors | membrane potential signal change, % at 10 µM | parental HEK293 membrane potential dye fluorescence | 920 compounds, 60% hits | shares compounds with TRPC6 inh;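 active = membrane potential signal shifting up or down by more than 3 SD of buffer-only wells, on both duplicate plates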
# HEK293 MPD ctr-2 – parental HEK293 nonspecific activity of TRPC6 modulators; shares compounds with TRPC6 inh; membrane potential dye fluorescence; membrane potential signal change, % at 10 µM; 2,400 compounds, 51% hits;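 active = membrane potential signal moves up or down beyond 5 SD from buffer-only wells, on both duplicate plates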
# HEK293 MPD ctr 2-2 – second check of TRPC6 modulator effects in parental HEK293 cells. inhibition, % at 10 µM. 2,400 compounds, 14% hits. shares compounds with TRPC6 inh. AID 488926. membrane potential dye fluorescence; after compound, maximal acetylcholine stimulation;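 active = membrane potential signal drops by more than 5 SD from the mean control signal, in both duplicate plates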;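 also: plate controls were acetylcholine ECmax control wells for no effect and buffer only wells for full effect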
# TRPC4 ctr mod – tests whether TRPC6 modulators also affect mouse TRPC4. AID 488927. percent change from control (negative = decrease, positive = increase), % at 10 µM. shares compounds with TRPC6 inh. HEK293 TRPC4/mu-opioid, membrane potential fluorescence. 2,400 compounds, 69% hits;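 active = membrane potential signal moved up or down beyond 5 SD of buffer control wells, in both duplicate plates, actives on both sides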;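 also: plate controls were assay buffer wells for no effect and DAMGO maximal-effect wells for full effect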
# TRPC4 ctr inh 2 – second check of whether TRPC6 modulators also affect mouse TRPC4. shares compounds with TRPC6 inh. HEK293 TRPC4/mu-opioid, membrane potential dye fluorescence; stimulated with maximal-effect DAMGO. inhibition, % at 10 µM. 2,400 compounds, 55% hits. AID 488928;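 active = drop in membrane potential signal beyond 5 SD of the control wells in both duplicate plates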;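 also: TRPC4 counter screen for TRPC6 hits run under conditions tuned for TRPC6 not TRPC4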
# TRPC6 block conf – confirmation of mouse TRPC6 inhibitors. shares compounds with TRPC6 inh. HEK293-TRPC6, membrane potential dye, ACh-evoked depolarization. inhibition, % at 10 µM. 3,300 compounds, 43% hits;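 active = fluorescence ratio falls more than 5 SD below the full-stimulation control mean, in both duplicate runs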;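 also: integrated fluorescence ratio of peak minus minimum over baseline after agonist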
# TRPC6 act conf – confirmation of mouse TRPC6 activators; shares compounds with TRPC6 inh; HEK293-TRPC6 membrane potential dye fluorescence, FDSS; activation, % at 10 µM; 2,800 compounds, 11% hits; AID 488961;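 active = ratio signal rise beyond 5 SD above unstimulated control wells' mean, seen in both duplicate runs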;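 also: plate controls were buffer EC0 wells for no effect and acetylcholine ECmax response for full effect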
# Starred values were filed as active, the others as inactive; i = inactive; . = no result given. Only some compounds are listed: those with a hit (about 2.9% of all), similar ones and a draw of the others.
SMILES,TRPC4 PAM,TRPC4 block,Kir21 block,TRPC6 inh,TRPC6 activator,TRPC4 agonist,HEK293 MPD ctr-2,HEK293 MPD ctr 2-2,TRPC4 ctr mod,TRPC4 ctr inh 2,TRPC6 block conf,TRPC6 act conf,others
O=C(CC(=O)c1ccccc1O)c1cccc(F)c1,i,i,0.27,i,i,i,.,.,.,.,.,.,
Cc1cc(S(=O)(=O)N2CCN(C(=O)c3ccco3)CC2)ccc1F,i,i,-0.43,i,i,i,.,.,.,.,.,.,
O=[N+]([O-])c1cccc(CNC2CCCCCC2)c1,i,i,0.21,i,i,i,.,.,.,.,.,.,
CN1CCN(C2CCN(S(=O)(=O)c3ccc(C(C)(C)C)cc3)CC2)CC1,i,i,-0.78,i,13*,i,193%*,i,32%*,i,i,104%*,
O=c1c2ccccc2c(C=Nc2ccc(S(=O)(=O)Nc3ncccn3)cc2)c(O)n1-c1cccc(Cl)c1,i,i,0.1,i,i,i,.,.,.,.,.,.,
O=C(NCCSc1ncc(-c2ccc(F)cc2)[nH]1)c1ccc2c(c1)OCO2,i,i,-1.9,-5.8*,i,i,i,i,i,i,i,i,
COc1ccc(C(=O)NC(=S)NNC(=O)[C@H]2C[C@@H]2c2ccccc2)cc1OC,i,i,0.31,i,i,i,.,.,.,.,.,.,
COc1cccc(C(=O)NC2CC(C)(C)Cc3c2cnn3-c2cccc(F)c2)c1OC (centres undefined),i,i,0.64,i,i,i,.,.,.,.,.,.,
CCN1CCN(c2ccc([N+](=O)[O-])c(Sc3nc4ccccc4[nH]3)c2)CC1,i,i,0.04,-5.4*,i,i,i,i,-12%*,61%*,46%*,i,
COc1ccc(CCN2C(=O)CC(NC34CC5CC(CC(C5)C3)C4)C2=O)cc1OC (centres undefined),i,i,0.51,i,i,i,.,.,.,.,.,.,
O=C(NCC(=O)N1CCOCC1)c1ccccc1,i,i,1,i,i,i,.,.,.,.,.,.,
CC(C)C(NC(=O)/C=C/c1ccc(F)cc1)C(C)C,i,i,-0.01,-6.9*,i,i,.,.,.,.,i,i,TRPC4 sel inh 2=i;TRPC4 spec=i;HEK293 MPD ctr 2-1=i;HEK293 MPD ctr-1=i
CC(C)CSc1nc2ccccc2n1CC(=O)O,i,i,1.8,i,i,i,.,.,.,.,.,.,
CCCCCOC(=O)c1ccc(NC(=O)c2ccco2)cc1,i,i,0.1,-13*,i,i,.,.,.,.,i,i,TRPC4 sel inh 2=i;TRPC4 spec=i;HEK293 MPD ctr 2-1=i;HEK293 MPD ctr-1=i
O=C1/C(=C\c2ccc(C(F)(F)F)cc2)CSc2sccc21,i,i,0.01,-5*,i,i,i,i,8.5%*,i,i,i,
COc1cc(CNn2c(C)n[nH]c2=S)cc(Cl)c1OCc1ccc(F)cc1,i,i,0.4,i,i,i,.,.,.,.,.,.,
COc1ccc(-c2cc(N3C(=O)Nc4ccccc4N3O)n[nH]2)cc1OC,i,i,-0.85,i,i,i,.,.,.,.,.,.,
c1csc(COc2ccccc2CNC2CCCCC2)c1,i,-10*,-4.2*,-11*,13*,i,514%*,120%*,109%*,90%*,111%*,163%*,
Cc1nccn1CCc1n[nH]c(=S)n1Cc1ccccc1,i,i,0.48,-6.5*,i,i,i,i,i,i,69%*,i,
O=[N+]([O-])c1ccc(NC2CCN(Cc3ccccc3)CC2)c([N+](=O)[O-])c1,i,i,-0.19,-6.7*,i,i,-90%*,i,-17%*,52%*,i,i,
COc1cc(C2Nc3ccccc3NC3=C2C(=O)CC(C)(C)C3)cc(OC)c1OC (centres undefined),i,i,-0.09,i,i,i,.,.,.,.,.,.,
Cc1ccc(Nc2c(-c3ccc(N4CCOCC4)cc3)nc3ncccn23)cc1C,i,i,1.9,-6.1*,i,i,i,i,-26%*,80%*,i,i,
O=C(Nc1ccccc1NC(=O)c1c(F)cccc1F)c1c(F)cccc1F,i,i,-0.01,-5.8*,i,i,i,i,i,i,i,i,
COc1ccc(-c2csc(N(CCCN(C)C)C(=O)c3ccccc3F)n2)cc1,i,i,-1.2,-6.5*,i,i,i,i,i,85%*,51%*,i,
C=CCOc1ccc(CNn2cn[nH]c2=S)cc1,i,i,-0.48,i,i,i,.,.,.,.,.,.,
Cc1ccc(S(=O)(=O)N(C)CC(=O)NCc2ccncc2)cc1,i,i,-0.02,i,i,i,.,.,.,.,.,.,
